Active and inactive are the calls of the source. The rule behind the calls is not given here.
Legend:
HT-29 = assay: Growth inhibition of human HT29 cells; assay type: functional
SN12C = assay: Growth inhibition of human SN12C cells; assay type: functional
K562 = assay: Growth inhibition of human K562 cells; assay type: functional
M14 = assay: Growth inhibition of human M14 cells; assay type: functional
NCI-H23 = assay: Growth inhibition of human NCI-H23 cells; assay type: functional
[1] = Growth inhibition of human OVACAR3 cells; assay type: functional
HCT-15 = assay: Growth inhibition of human HCT15 cells; assay type: functional
NCI-H322M = assay: Growth inhibition of human NCI-H322M cells; assay type: functional
SK-MEL-2 = assay: Growth inhibition of human SK-MEL2 cells; assay type: functional
MCF7 = assay: Growth inhibition of human MCF7 cells; assay type: functional
HCC 2998 = assay: Growth inhibition of human HCC2998 cells; assay type: functional
SF-268 = assay: Growth inhibition of human SF268 cells; assay type: functional
COLO 205 = assay: Growth inhibition of human COLO205 cells; assay type: functional
[2] = molecular target: Hypoxia inducible factors; HIF-1-alpha, HIF-2-alpha (Homo sapiens, UniProt Q16665+Q99814); assay: Inhibition of HIF1 activation in human T47D cells by TK-luciferase assay; assay type: cell-based
Summary of the method: (§1)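 HIF-1 reporter (pHRE-TK-Luc) assays in transfected PC-3 or T47D cells; HIF-1 induced by hypoxia or by the hypoxia mimetic 1,10-phenanthroline (10 μM); compounds at half-log concentrations; luciferase activity measured; IC50 from experiments in triplicate.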

NCI-H226 = assay: Growth inhibition of human NCI-H226 cells; assay type: functional
786-0 = assay: Growth inhibition of human 786-0 cells; assay type: functional
TK-10 = assay: Growth inhibition of human TK10 cells; assay type: functional
ACHN = assay: Growth inhibition of human ACHN cells; assay type: functional
SNB-19 = assay: Growth inhibition of human SNB19 cells; assay type: functional
SF-539 = assay: Growth inhibition of human SF539 cells; assay type: functional
IGROV-1 = assay: Growth inhibition of human IGROV1 cells; assay type: functional
LOX IMVI = assay: Growth inhibition of human LOXIMVI cells; assay type: functional
DU-145 = assay: Growth inhibition of human DU145 cells; assay type: functional
SK-MEL-5 = assay: Growth inhibition of human SK-MEL5 cells; assay type: functional
T47D [3] = assay: Inhibition of 1,10-phenanthroline-induced VEGF protein secretion in human T47D cells at 10 uM after 16 hrs by ELISA; assay type: functional, cell-based
Summary of the method: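 T47D cells stimulated with 1,10-phenanthroline, compound at 10 μM; secreted VEGF in conditioned media by ELISA, normalized to cell-lysate protein.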

CAKI-1 = assay: Growth inhibition of human CAKI1 cells; assay type: functional
UACC-257 = assay: Growth inhibition of human UACC257 cells; assay type: functional
RXF 393 = assay: Growth inhibition of human RXF393 cells; assay type: functional
SNB-75 = assay: Growth inhibition of human SNB75 cells; assay type: functional
[4] = Inhibition of HIF1 activation in PC3 cells by TK-luciferase assay; assay type: cell-based; conditions: Homo sapiens, PC-3; summary of the method: as §1
NCI/ADR-RES = assay: Growth inhibition of human NCI/ADR-RES cells; assay type: functional
SF-295 = assay: Growth inhibition of human SF295 cells; assay type: functional
CCRF-CEM = assay: Growth inhibition of human CCRF-CEM cells; assay type: functional
NCI-H460 = assay: Growth inhibition of human NCI-H460 cells; assay type: functional
OVCAR-8 = assay: Growth inhibition of human OVACAR8 cells; assay type: functional
Malme-3M = assay: Growth inhibition of human MALME-3M cells; assay type: functional
[5] = Inhibition of 1,10-phenanthroline-induced HIF1 activation in PC3 cells by TK-luciferase assay; assay type: cell-based; conditions: Homo sapiens, PC-3; summary of the method: as §1
NCI-H522 = assay: Growth inhibition of human NCI-H522 cells; assay type: functional
UO-31 = assay: Growth inhibition of human UO31 cells; assay type: functional
T47D [6] = assay: Growth inhibition of human T47D cells; assay type: functional
OVCAR-4 = assay: Growth inhibition of human OVACAR4 cells; assay type: functional
[7] = read-out: Log LC50 (the source's name) (converted)

COc1cc(O)cc2cc3oc(C)cc(=O)c3c(OC)c12 [COMANTHERIN]
GI50 (HT-29): > 100 µM
CC50 (HT-29; [7]): > 100 µM
TGI (HT-29; read-out: Log TGI (converted)): > 100 µM
GI50 (SN12C): > 100 µM
LC50 (SN12C): > 100 µM
TGI (SN12C; read-out: Log TGI (converted)): > 100 µM
GI50 (K562): 47.9 µM
CC50 (K562; [7]): > 100 µM
TGI (K562; read-out: Log TGI (converted)): > 100 µM
GI50 (M14): > 100 µM
LC50 (50% lethal concentration) (M14): > 100 µM
TGI (M14; read-out: Log TGI (converted)): > 100 µM
GI50 (NCI-H23): > 100 µM
CC50 (NCI-H23; [7]): > 100 µM
TGI (NCI-H23; read-out: Log TGI (converted)): > 100 µM
GI50 [1]: > 100 µM
CC50 [1, 7]: > 100 µM
TGI ([1]; read-out: Log TGI (converted)): > 100 µM
GI50 (HCT-15): > 100 µM
CC50 (HCT-15; [7]): > 100 µM
TGI (HCT-15; read-out: Log TGI (converted)): > 100 µM
GI50 (NCI-H322M): > 100 µM
CC50 (NCI-H322M; [7]): > 100 µM
TGI (NCI-H322M; read-out: Log TGI (converted)): > 100 µM
GI50 (SK-MEL-2): > 100 µM
LC50 (SK-MEL-2): > 100 µM
TGI (SK-MEL-2; read-out: Log TGI (converted)): > 100 µM
GI50 (MCF7): > 100 µM
LC50 (MCF7): > 100 µM
TGI (MCF7; read-out: Log TGI (converted)): > 100 µM
GI50 (HCC 2998): > 100 µM
CC50 (HCC 2998; [7]): > 100 µM
TGI (HCC 2998; read-out: Log TGI (converted)): > 100 µM
GI50 (SF-268): 85.1 µM
LC50 (SF-268): > 100 µM
TGI (SF-268; read-out: Log TGI (converted)): > 100 µM
GI50 (COLO 205): > 100 µM
CC50 (COLO 205; [7]): > 100 µM
TGI (COLO 205; read-out: Log TGI (converted)): > 100 µM
IC50 [2]: 2.9 µM
GI50 (NCI-H226): > 100 µM
CC50 (NCI-H226; [7]): > 100 µM
TGI (NCI-H226; read-out: Log TGI (converted)): > 100 µM
GI50 (786-0): > 100 µM
LC50 (786-0): > 100 µM
TGI (786-0; read-out: Log TGI (converted)): > 100 µM
GI50 (TK-10): > 100 µM
LC50 (TK-10): > 100 µM
TGI (TK-10; read-out: Log TGI (converted)): > 100 µM
GI50 (ACHN): > 100 µM
CC50 (ACHN; [7]): > 100 µM
TGI (ACHN; read-out: Log TGI (converted)): > 100 µM
GI50 (SNB-19): > 100 µM
LC50 (SNB-19): > 100 µM
TGI (SNB-19; read-out: Log TGI (converted)): > 100 µM
GI50 (SF-539): > 100 µM
LC50 (SF-539): > 100 µM
TGI (SF-539; read-out: Log TGI (converted)): > 100 µM
GI50 (IGROV-1): > 100 µM
CC50 (IGROV-1; [7]): > 100 µM
TGI (IGROV-1; read-out: Log TGI (converted)): > 100 µM
GI50 (LOX IMVI): > 100 µM
LC50 (LOX IMVI): > 100 µM
TGI (LOX IMVI; read-out: Log TGI (converted)): > 100 µM
GI50 (DU-145): > 100 µM
CC50 (DU-145; [7]): > 100 µM
TGI (DU-145; read-out: Log TGI (converted)): > 100 µM
GI50 (SK-MEL-5): > 100 µM
LC50 (SK-MEL-5): > 100 µM
TGI (SK-MEL-5; read-out: Log TGI (converted)): > 100 µM
Activity (T47D [3]): inactive
GI50 (CAKI-1): > 100 µM
LC50 (CAKI-1): > 100 µM
TGI (CAKI-1; read-out: Log TGI (converted)): > 100 µM
GI50 (UACC-257): > 100 µM
LC50 (UACC-257): > 100 µM
TGI (UACC-257; read-out: Log TGI (converted)): > 100 µM
GI50 (RXF 393): > 100 µM
LC50 (RXF 393): > 100 µM
TGI (RXF 393; read-out: Log TGI (converted)): > 100 µM
GI50 (SNB-75): > 100 µM
LC50 (SNB-75): > 100 µM
TGI (SNB-75; read-out: Log TGI (converted)): > 100 µM
IC50 [4]: 10 µM
GI50 (NCI/ADR-RES): > 100 µM
LC50 (concentration killing 50% of cells) (NCI/ADR-RES): > 100 µM
TGI (NCI/ADR-RES; read-out: Log TGI (converted)): > 100 µM
GI50 (SF-295): > 100 µM
LC50 (SF-295): > 100 µM
TGI (SF-295; read-out: Log TGI (converted)): > 100 µM
GI50 (CCRF-CEM): 2.09 µM
LC50 (CCRF-CEM): > 100 µM
TGI (CCRF-CEM; read-out: Log TGI (converted)): > 100 µM
GI50 (NCI-H460): > 100 µM
CC50 (NCI-H460; [7]): > 100 µM
TGI (NCI-H460; read-out: Log TGI (converted)): > 100 µM
GI50 (OVCAR-8): > 100 µM
LC50 (OVCAR-8): > 100 µM
TGI (OVCAR-8; read-out: Log TGI (converted)): > 100 µM
GI50 (Malme-3M): > 100 µM
CC50 (Malme-3M; [7]): > 100 µM
TGI (Malme-3M; read-out: Log TGI (converted)): > 100 µM
IC50 [5]: > 10 µM
GI50 (NCI-H522): > 100 µM
CC50 (NCI-H522; [7]): > 100 µM
TGI (NCI-H522; read-out: Log TGI (converted)): > 100 µM
GI50 (UO-31): > 100 µM
LC50 (UO-31): > 100 µM
TGI (UO-31; read-out: Log TGI (converted)): > 100 µM
GI50 (T47D [6]): 81.3 µM
LC50 (T47D [6]): > 100 µM
TGI (T47D [6]; read-out: Log TGI (converted)): > 100 µM
GI50 (OVCAR-4): > 100 µM
LC50 (OVCAR-4): > 100 µM
TGI (OVCAR-4; read-out: Log TGI (converted)): > 100 µM
